In brackets after ≈: the same amount, converted by molar mass. Activity calls are given as the source filed them. The rule behind the calls is not given here.

Tested on in one test: not listed separately
Description: (§1) Inhibition of Candida albicans secreted aspartic protease. In a few lines:
(§2)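 Candida albicans secreted aspartic protease (SAP) inhibition assay run by the earlier published method. Aspartic protease inhibitor pepstatin A served as positive control. Activity is reported as IC50 in µg/mL.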
As usually defined, the IC50 is the midpoint of a concentration-inhibition curve. A high value points to lower potency. Compound `O=C(/C=C/c1ccc(O)cc1)OC[C@H]1O[C@@H](Oc2ccc(-c3cc(=O)c4c(O)cc(O)cc4o3)cc2)[C@H](OC(=O)/C=C/c2ccc(O)cc2)[C@@H](O)[C@@H]1O` yielded an IC50 of 8.5 µg/mL (≈ 11.7 µM).

`C[C@@]12CC[C@@H]3[C@](C)(CC[C@H](O)[C@]3(C)C(=O)O)[C@H]1CC[C@@H]1[C@@]3(C)CC[C@@H](O)[C@](C)(CO)[C@@H]3C[C@H](O)[C@@]1(O)C2` [LYCERNUIC ACID C] came in with an IC50 of 20 µg/mL (≈ 38.3 µM).

`CC(C)CC(=O)N[C@H](C(=O)N[C@H](C(=O)N[C@@H](CC(C)C)[C@@H](O)CC(=O)N[C@@H](C)C(=O)N[C@@H](CC(C)C)[C@@H](O)CC(=O)O)C(C)C)C(C)C` [PEPSTATIN] yielded a half-maximal inhibitory concentration (IC50) of 0.0015 µg/mL (≈ 0.00219 µM).

The test system of a further test is Candida albicans. Described as §1. In a few lines: as §2
As to `CC1(C)[C@@H](O)CC[C@@]2(C)[C@H]1CC[C@@]1(C)CC3=CC[C@H]4C(C)(C)[C@@H](O)CC[C@]4(C)[C@H]3CC[C@@H]12`, the outcome was inactive.

With `C[C@@]12CC[C@@H]3[C@](C)(CC[C@H](O)[C@]3(C)C(=O)O)[C@H]1CC[C@H]1C(=CC[C@@H]3[C@]1(C)CC[C@@H](O)[C@]3(C)CO)C2`, the result was inactive.

`CC(=O)O[C@H]1CC[C@@]2(C)[C@@H](CC[C@@]3(C)CC4=CC[C@H]5C(C)(C)[C@H](OC(C)=O)CC[C@]5(C)[C@H]4CC[C@@H]32)[C@@]1(C)C(=O)O`: the outcome was inactive.

Take `CC1(C)[C@H](O)CC[C@]2(C)[C@H]3CC[C@H]4[C@@](C)(CC[C@@H]5[C@]4(C)CC[C@H](O)[C@]5(C)C(=O)O)CC3=CC[C@@H]12`: the result was inactive.

As for `CC1(C)[C@H](O)CC[C@]2(C)[C@H]3CC[C@H]4[C@@](C)(CC[C@@H]5[C@]4(C)CC[C@H](O)[C@]5(C)C(=O)O)C[C@]3(O)[C@@H](O)C[C@@H]12`, the outcome was inactive.

Turning to `CC(=O)O[C@H]1CC[C@@]2(C)[C@@H](CC[C@@]3(C)C[C@@]4(O)CC[C@H]5C(C)(C)[C@H](OC(C)=O)CC[C@]5(C)[C@H]4CC[C@@H]32)[C@@]1(C)C(=O)O`, the result was inactive.

Regarding `CC(=O)O[C@H]1CC[C@@]2(C)[C@@H](CC[C@@]3(C)CC4=C(CC[C@@H]32)[C@@]2(C)CC[C@@H](OC(C)=O)C(C)(C)[C@@H]2CC4)[C@@]1(C)C(=O)O`, the outcome was inactive.

`CC1(C)[C@H](O)CC[C@]2(C)[C@H]3CC[C@H]4[C@@](C)(CC[C@@H]5[C@]4(C)CC[C@@H](O)[C@]5(C)CO)CC3=CC(=O)[C@@H]12`: the result was inactive.

Turning to `CC1(C)[C@@H](O)CC[C@@]2(C)[C@H]1CC[C@@]1(C)CC3=CC[C@H]4C(C)(C)[C@H](O)CC[C@]4(C)[C@H]3CC[C@@H]12`, the result was inactive.

Take `CC(=O)OC[C@]1(C)[C@@H]2C[C@H](OC(C)=O)[C@@]3(O)C[C@]4(C)CC[C@@H]5[C@](C)(CC[C@H](OC(C)=O)[C@]5(C)C(=O)O)[C@H]4CC[C@@H]3[C@@]2(C)CC[C@H]1OC(C)=O`: the outcome was inactive.

On to `CC1(C)[C@H](O)CC[C@@]2(C)[C@H]1CC[C@]1(O)C[C@]3(C)CC[C@@H]4[C@](C)(CC[C@H](O)[C@]4(C)C(=O)O)[C@H]3CC[C@@H]12`, for which the outcome was inactive.

As to `CC(=O)O[C@H]1CC[C@@]2(C)[C@@H](CC[C@@]3(C)C[C@@]4(O)[C@H](O)C[C@H]5C(C)(C)[C@H](OC(C)=O)CC[C@]5(C)[C@H]4CC[C@@H]32)[C@@]1(C)C(=O)O`, the outcome was inactive.

As for `CC(=O)O[C@H]1CC[C@@]2(C)[C@@H](CC[C@@]3(C)C[C@@]4(O)[C@H](CC[C@@H]32)[C@@]2(C)CC[C@@H](OC(C)=O)C(C)(C)[C@@H]2C[C@@H]4O)[C@@]1(C)C(=O)O`, the outcome was inactive.

Turning to `COC(=O)[C@]1(C)[C@@H]2CC[C@@]3(C)CC4=CC(=O)[C@@H]5[C@](C)(CC[C@@H](O)[C@]5(C)CO)[C@H]4CC[C@@H]3[C@@]2(C)CC[C@@H]1O`, the result was inactive.

Turning to `COC(=O)[C@@]1(C)[C@H](O)CC[C@@]2(C)[C@H]1CC[C@@]1(C)CC3=CC(=O)[C@@H]4[C@](C)(CC[C@@H](O)[C@]4(C)CO)[C@H]3CC[C@@H]12`, the result was inactive.

For the origin of these results see ChEMBL document CHEMBL1150111, “Natural products inhibiting Candida albicans secreted aspartic proteases from Lycopodium cernuum” (J Nat Prod, 2002).
